Data on five molecules can be found in ChEMBL document CHEMBL5715947 (Blood Cancer J, 2011).

The structures appear in SMILES notation. Active and inactive are the calls of the source. The rule behind the calls is not given here.

The subject of data set [1] is Receptor-type tyrosine-protein kinase FLT3 (Homo sapiens), P36888 [UNDEFINED MUTATION]. The experiment in a line: Inhibition of FLT3-ITD mutant in human MV4-11 cells assessed as reduction in phosphorylated FLT3 protein expression up to 1000 nM incubated for 3 hrs by Western blot analysis. The class given is cell-based. (In general: Immunoblotting shows a protein as a band on a membrane.)

Data set [2] has the same test system. As to conditions: MV4-11, dose 5.0 nM, time 24.0 hrs.
Data set [3] concerns MV4-11. The experiment in a line: Down regulation of JAK2 protein expression level in human MV4-11 cells harboring FLT3-ITD mutant at 5 nM after 24 hrs by Western blot analysis. The class given is functional, cell-based.
The subject of data set [4] is MV4-11. The experiment in a line: Down regulation of JAK2 protein expression level in human MV4-11 cells harboring FLT3-ITD mutant at 18 nM after 24 hrs by Western blot analysis. The class given is functional, cell-based.
In data set [5] the test system is MV4-11. The data set is described as follows: Synergistic antiproliferative activity against human MV4-11 cells harboring FLT3-ITD mutant assessed as combination index at ED50 concentration incubated for 48 hrs in presence of JAKi-1 by CellTiter-Glo assay. It counts as functional. The essentials: (§1)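 Two drugs combined at a constant ratio based on each one's individual IC50. […] Cells seeded 2000–6000/well and treated the same day in triplicate for 48 h. Viability read by CellTiter-Glo. Synergy from dose-response data of the combination. Final DMSO 0.1%.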
For orientation: In ATP-based viability assays light output follows the ATP content of the culture.

Data set [6] in a line: Selectivity ratio of IC50 for antiproliferative activity against human linifanib-resistant MV4-11 cells harboring FLT3-ITD mutant to IC50 for antiproliferative activity against human MV4-11 cells harboring FLT3-ITD mutant. The class given is functional. The essentials: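 Linifanib-resistant MV4-11 (MV4-11-R) and parental MV4-11 (MV4-11-P) cells, 2000–6000 cells/well, dosed on the seeding day in triplicate for 48 h, with final DMSO 0.1%. Viability was read by CellTiter-Glo luminescence. IC50 for each line came from dose-response curves, and the ratio is the resistant-line IC50 divided by the parental IC50.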

In data set [7] the test system is MV4-11. The experiment in a line: Synergistic antiproliferative activity against human MV4-11 cells harboring FLT3-ITD mutant assessed as combination index at ED90 concentration incubated for 48 hrs in presence of JAKi-1 by CellTiter-Glo assay. The class given is functional. The essentials: as §1
A short description of data set [8]: Toxicity in BALB/c nude mouse xenografted with human MV4-11 cells harboring FLT-3 ITD mutant assessed as change in body weight at 25 to 100 mg/kg, po administered daily for 21 days. It counts as organism-based. As to conditions: in vivo, 504 h, dose 25-100 mg/kg, time 21 day. In general terms: A xenograft is tissue or cells of one species grown in another, often human tumour cells in immunodeficient mice.

Chain of Receptor-type tyrosine-protein kinase FLT3 (Homo sapiens), P36888 [UNDEFINED MUTATION] (P36888 whole entry, looked up, change not shown): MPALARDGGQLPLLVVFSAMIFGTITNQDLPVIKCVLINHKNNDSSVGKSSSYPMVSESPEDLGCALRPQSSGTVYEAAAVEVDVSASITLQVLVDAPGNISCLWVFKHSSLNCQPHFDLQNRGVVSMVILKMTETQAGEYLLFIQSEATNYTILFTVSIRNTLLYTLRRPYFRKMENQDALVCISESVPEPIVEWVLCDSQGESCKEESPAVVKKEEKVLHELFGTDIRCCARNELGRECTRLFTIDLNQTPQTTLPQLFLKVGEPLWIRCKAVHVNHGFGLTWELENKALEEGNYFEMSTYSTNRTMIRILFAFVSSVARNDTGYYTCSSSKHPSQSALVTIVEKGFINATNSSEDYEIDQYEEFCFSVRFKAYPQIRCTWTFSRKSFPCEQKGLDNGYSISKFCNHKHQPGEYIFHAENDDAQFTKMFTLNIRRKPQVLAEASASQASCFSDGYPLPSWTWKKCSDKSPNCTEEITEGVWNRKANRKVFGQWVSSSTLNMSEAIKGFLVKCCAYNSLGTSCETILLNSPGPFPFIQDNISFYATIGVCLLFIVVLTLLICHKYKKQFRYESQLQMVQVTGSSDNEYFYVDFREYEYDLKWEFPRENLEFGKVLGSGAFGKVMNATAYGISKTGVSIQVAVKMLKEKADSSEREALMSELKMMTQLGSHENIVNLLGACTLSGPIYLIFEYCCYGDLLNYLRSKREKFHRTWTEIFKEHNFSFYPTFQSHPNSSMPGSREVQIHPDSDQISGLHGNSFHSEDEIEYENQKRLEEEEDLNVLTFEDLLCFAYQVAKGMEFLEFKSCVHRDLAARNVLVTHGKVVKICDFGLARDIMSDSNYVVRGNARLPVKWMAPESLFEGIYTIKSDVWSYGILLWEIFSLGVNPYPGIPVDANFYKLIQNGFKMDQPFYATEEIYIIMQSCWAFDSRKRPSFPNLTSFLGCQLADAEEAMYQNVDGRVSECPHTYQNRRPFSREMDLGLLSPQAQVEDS

As for `CC(C)(C)c1nc2c3ccc(F)cc3c3c(=O)[nH]ccc3c2[nH]1`, the inhibition result in data set [1] was “inactive”.
With `CCN(CC)CCNC(=O)c1c(C)[nH]c(/C=C2\C(=O)Nc3ccc(F)cc32)c1C`, in data set [2], the inhibition result is “Active”. In addition, the outcome in data set [3] was inactive.
In the case of `Cc1cc(Nc2cc(N3CCN(C)CC3)nc(Sc3ccc(NC(=O)C4CC4)cc3)n2)n[nH]1`, the outcome in data set [4] was inactive.
Consider `Cc1ccc(F)c(NC(=O)Nc2ccc(-c3cccc4[nH]nc(N)c34)cc2)c1` [LINIFANIB], for which the inhibition entry in data set [2] was “Active”. The CI is given as 0.73 in data set [5] and 0.8 in data set [7]. Also, the “Ratio IC50” value in data set [6] came out at 127. In addition, the outcome in data set [3] was inactive.
As for `C1=C/COCc2cc(ccc2OCCN2CCCC2)Nc2nccc(n2)-c2cccc(c2)COC/1` [PACRITINIB], in data set [8], the Activity entry was “Non-Toxic”.
